CHO parental Ca: signal in parental CHO cells, OX1R antagonist counter-screen. parental CHO-K1, ATP-induced calcium, Fluo-8 fluorescence. inhibition, % at 5.6 µM. actives 0.63% (n = 330,000). AID 463079;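 active means inhibition above that plate's mean sample inhibition plus 3 SD, cut at about 26% in these data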
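Test system: untransfected parental CHO cell line. Compound: one dose, 5.6 µM nominal. Detection: intracellular calcium via Fluo-8 no-wash fluorescent dye. Measure: % inhibition. Benchmarks: ATP-challenged DMSO wells low, unchallenged DMSO wells high.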
GPR7 antag: blocks human GPR7 receptor signaling | P48145 | GPR7-expressing cells, fluorescence antagonist assay | inhibition, % at 4.4 µM | actives 1.1% (n = 290,000); in the data active means inhibition above about 16%, passing the limit was not always enough;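 further: cells stimulated with the agonist NPW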
Target sequence (P48145 whole entry, looked up): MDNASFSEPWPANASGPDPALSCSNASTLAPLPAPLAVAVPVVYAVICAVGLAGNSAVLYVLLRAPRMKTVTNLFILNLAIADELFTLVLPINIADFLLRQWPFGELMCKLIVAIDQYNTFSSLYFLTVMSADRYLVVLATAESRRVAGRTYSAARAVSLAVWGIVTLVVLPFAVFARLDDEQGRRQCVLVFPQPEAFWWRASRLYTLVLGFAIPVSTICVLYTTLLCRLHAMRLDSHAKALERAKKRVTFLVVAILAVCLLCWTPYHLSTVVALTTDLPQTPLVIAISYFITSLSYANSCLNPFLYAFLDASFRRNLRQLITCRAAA
TAAR1 antagonist: human TAAR1 antagonism; Q96RJ0; CHO RD-HGA16 TAAR1, Fluo-8 calcium fluorescence, antagonist; inhibition, % at 3 µM; actives 1.5% (n = 360,000);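 active means inhibition above a per-plate cutoff, the mean inhibition of test compounds on that plate plus 3 SD, cut at about 49% in these data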
Target sequence (Q96RJ0 whole entry, looked up): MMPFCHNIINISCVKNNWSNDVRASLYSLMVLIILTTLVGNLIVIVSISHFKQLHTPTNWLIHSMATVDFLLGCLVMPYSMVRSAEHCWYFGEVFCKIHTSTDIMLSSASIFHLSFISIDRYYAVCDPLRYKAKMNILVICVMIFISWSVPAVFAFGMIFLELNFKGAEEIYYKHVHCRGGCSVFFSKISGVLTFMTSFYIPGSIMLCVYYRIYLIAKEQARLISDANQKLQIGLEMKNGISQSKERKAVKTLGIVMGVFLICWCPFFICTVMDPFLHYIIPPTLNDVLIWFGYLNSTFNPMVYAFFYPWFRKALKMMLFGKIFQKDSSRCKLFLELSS
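Test system: CHO RD-HGA16 cells bearing hTAAR1 | Reagent: β-PEA, EC80 | Compound dosing: 3 µM, single point | Schedule: Dye loading 75 min at 37 °C, then 30 min room temperature | Signal: Calcium fluorescence with Fluo-8 | Evaluation: Percent inhibition of PEA-evoked calcium signal, max/basal emission ratio | Control set: DMSO-only wells and EC80 β-PEA-stimulated wells | Repeats: Singlicate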
TAAR1 ag: human TAAR1 agonism; Q96RJ0; CHO RD-HGA16 TAAR1, Fluo-8 calcium fluorescence; vehicle wells 0%, saturating PEA agonist 100%; activation, % at 3 µM; actives 0.99% (n = 360,000); AID 624467;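 active means activation above the mean activation of all test compounds in the run plus 3 SD, cut at about 38% in these data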
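System: CHO-derived RD-HGA16 cells with stable Gα16 and human TAAR1 / Times: 17-24 h plating, Fluo-8 75 min 37 °C, 30 min RT / Technique: calcium-sensitive Fluo-8 signal, excitation 470-495, emission 515-575 nm / Measure: % activation relative to PEA EC100 response / Benchmarks: DMSO and PEA EC100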
OX1R antag-1: OX1R (human) antagonism. O43613. OX1R-expressing cells, FRET antagonist read-out. actives 1.8% (n = 330,000). inhibition, % at 6.6 µM; in the data active means inhibition mostly above about 38%, no sharp cut-off; inactive means mostly below about 40%
OX1R antag-2: blocks the human orexin 1 receptor; O43613; CHO/OX1R cells, Fluo-8 calcium fluorescence, orexin A; inhibition, % at 5 µM; actives 0.43% (n = 330,000);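 active means inhibition above its plate's threshold, mean inhibition of all tested compounds on the plate plus 3 SD, cut at about 37% in these data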
TAAR1 ag conf: confirmation of human TAAR1 agonists; AID 651783; actives 82% (n = 2,400); CHO RD-HGA16 TAAR1, Fluo-8 calcium fluorescence; scaled: DMSO 0%, maximal phenethylamine 100%; activation, % at 3 µM; shares compounds with TAAR1 ag;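 active means activation above a cutoff set at the run's mean compound activation plus 3 SD, cut at about 39% in these data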
Ga16 ag counter: counter-screen for TAAR1 agonists: nonselective agonists in parental cells; shares compounds with TAAR1 ag; actives 50% (n = 2,400); activation, % at 3 µM; CHO-Ga16 parental, Fluo-8 calcium fluorescence; normalized to maximal ATP response, DMSO zero;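 active means activation above the run cutoff, the mean activation over all tested wells plus 3 SD, cut at about 12% in these data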
TAAR1 desensitize: human TAAR1 agonist that also desensitizes the receptor; inhibition, % at 3 µM; AID 651951; shares compounds with TAAR1 ag; CHO RD-HGA16 hTAAR1, Fluo-8 calcium, beta-PEA response inhibition; actives 46% (n = 2,400);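 active means inhibition above the run cutoff, the mean inhibition of all test compounds plus 3 SD, cut at about 49% in these data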;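 further: beta-PEA stimulus applied at its EC80; loss of beta-PEA calcium signal after compound pretreatment read as receptor desensitization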
Ga16 antag count: counter-screen for TAAR1 agonists: nonselective Ga16 antagonists | actives 39% (n = 2,400) | AID 651952 | shares compounds with TAAR1 ag | CHO-Ga16 ATP-induced calcium, Fluo-8 fluorescence | inhibition, % at 3 µM;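 active means inhibition above the plate's mean compound inhibition plus 3 SD, computed per plate, cut at about 22% in these data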
Large screens that a line does not name were inactive (follow-up assays come after a bar, where shown). A selection: hits, their analogues and other compounds. The true share with any hit is near 4.5%.

O=C1c2ccccc2/C(=C\c2ccc3[nH]ccc3c2)N1c1ccccc1	none (no result: GPR7 antag)
CC(C)N(Cc1ccccc1)S(=O)(=O)c1ccc2c(c1)NC(=O)CO2	none
CC(C)c1cc(C(=O)Nc2cc(Cl)ccc2O)no1	none
COc1ccccc1C(=O)N/N=C(\C)c1ccc(NC(=O)C2CC2)cc1	none
O=C(C(=O)N1CCC(CNC(=O)c2cccnc2Cl)CC1)c1cc2ccccc2o1	none (no result: CHO parental Ca, GPR7 antag, OX1R antag-1, OX1R antag-2)
Cc1ccc(Cl)c(NC(=O)COC(=O)CNS(=O)(=O)/C=C/c2ccccc2)c1Cl	TAAR1 ag 73 | TAAR1 ag conf inactive | Ga16 ag counter inactive | TAAR1 desensitize inactive | Ga16 antag count inactive
N=C1N(/N=C/c2ccccc2)C(=Nc2ccccc2)C(=S)N1c1ccccc1	TAAR1 ag 46.2 | TAAR1 ag conf inactive | Ga16 ag counter inactive | TAAR1 desensitize inactive | Ga16 antag count inactive
NS(=O)(=O)c1cccc(NC(=O)COC(=O)c2ccccc2C(=O)c2ccccc2)c1	none (no result: GPR7 antag)
COc1ccc(-c2cc(C(=O)N3CCCCCC3)c3ccccc3n2)cc1OC	none (no result: CHO parental Ca, GPR7 antag, OX1R antag-1, OX1R antag-2)
CSc1ccccc1NC(=O)CN(C)C(=O)Cn1c(=O)oc2ccccc21	none (no result: GPR7 antag)
COc1ccc(C(=O)CCN2CCCC(C)C2)cc1 (stereo not drawn)	TAAR1 ag 79 | TAAR1 ag conf 76 | Ga16 ag counter inactive | TAAR1 desensitize inactive | Ga16 antag count inactive
O=C1C2C3C=CC(C3)C2C(=O)N1c1n[nH]c(CCc2ccccc2)n1 (stereo not drawn)	none
O=C(CNCc1ccccn1)N1CCc2ccccc2C1	TAAR1 ag 46.7 | TAAR1 ag conf inactive | Ga16 ag counter inactive | TAAR1 desensitize inactive | Ga16 antag count inactive
CN1\C(=C/C=C/C=C/C=[N+](C)C)C(C)(C)c2ccccc21	TAAR1 antagonist 109, TAAR1 ag 715 (no result: CHO parental Ca, OX1R antag-1, OX1R antag-2) | TAAR1 ag conf 81 | Ga16 ag counter 110 | TAAR1 desensitize 69 | Ga16 antag count 75
COc1ccc(OC)c(CCNC(=O)CCc2nnc3ccc(N4CCCC4)nn23)c1	none
COC(=O)[C@]12C[C@H](CC(=O)NCc3cccc(C(F)(F)F)c3)C(=O)N(Cc3ccc4c(c3)OCO4)C1=C[C@H](C(C)(C)C)O[C@@H]2C	none (no result: CHO parental Ca, GPR7 antag, OX1R antag-1, OX1R antag-2)
O=C(O)C1CCCCC1C(=O)NCCc1ccc(Cl)cc1 (stereo not drawn)	TAAR1 ag 70 | TAAR1 ag conf 54 | Ga16 ag counter inactive | TAAR1 desensitize inactive | Ga16 antag count inactive
CCOC(=O)c1c(CSC(=N)N)n(-c2ccc(C)cc2)c2cc(Br)c(OC(C)=O)cc12	TAAR1 ag 62.6 | TAAR1 ag conf 92.4 | Ga16 ag counter 58.8 | TAAR1 desensitize 66.0 | Ga16 antag count 51.9
Cc1cc(N/N=C/c2ccccc2)nc(NCc2ccccc2)n1	TAAR1 ag 51 | TAAR1 ag conf 63 | Ga16 ag counter 17 | TAAR1 desensitize inactive | Ga16 antag count inactive
CCOC(=O)c1cnn(-c2nc(SC)nc3sc4c(c23)CCCC4)c1N	TAAR1 antagonist 83.9, TAAR1 ag 85.0 | TAAR1 ag conf inactive | Ga16 ag counter 14.6 | TAAR1 desensitize inactive | Ga16 antag count 40.0
COc1cc(CNCCc2ccccc2)cc(Br)c1OCC(=O)Nc1ccccc1C	TAAR1 antagonist 59, TAAR1 ag 88 | TAAR1 ag conf 92 | Ga16 ag counter 21 | TAAR1 desensitize 76 | Ga16 antag count 34
C#CCOC(=O)CCC(=O)NCCc1ccccc1	TAAR1 antagonist 77, TAAR1 ag 63 | TAAR1 ag conf 84 | Ga16 ag counter inactive | TAAR1 desensitize 97 | Ga16 antag count inactive
COc1cc(OC)c2c(-c3ccccc3)cc(=O)oc2c1C(CCN1CCCCC1)c1ccc2c(c1)OCO2 (stereo not drawn)	TAAR1 ag 43 (no result: GPR7 antag) | TAAR1 ag conf 45 | Ga16 ag counter 12 | TAAR1 desensitize inactive | Ga16 antag count inactive
Cc1ccc(N2C(=O)c3ccc(C(=O)N4CCN(Cc5ccccc5)CC4)cc3C2=O)cc1	TAAR1 antagonist 80.7, TAAR1 ag 86.7 | TAAR1 ag conf 93.9 | Ga16 ag counter 49.2 | TAAR1 desensitize 96.5 | Ga16 antag count 73.9
Cc1cccc(CS(=O)(=O)Cc2ccc(C(=O)NCCc3ccccc3)o2)c1	TAAR1 ag 48 | TAAR1 ag conf inactive | Ga16 ag counter inactive | TAAR1 desensitize inactive | Ga16 antag count inactive
CCOC(=O)Cn1c(=O)oc2cc(S(=O)(=O)NCCc3ccc(C)cc3)ccc21	none
O=C(NC(=S)NNC(=O)c1cc2ccccc2cc1O)c1ccco1	TAAR1 ag 75 | TAAR1 ag conf 44 | Ga16 ag counter 37 | TAAR1 desensitize inactive | Ga16 antag count 25
COc1ccc(N2C(=O)CN(Cc3ccc(OC)c(OC)c3)C2=S)cc1	TAAR1 ag 154 | TAAR1 ag conf inactive | Ga16 ag counter inactive | TAAR1 desensitize inactive | Ga16 antag count inactive
COCc1cc(N2CCN(C(=O)OC(C)(C)C)C[C@H]2C)ccc1N1CCN(Cc2ccccc2)[C@H](C)C1	none (no result: CHO parental Ca, GPR7 antag, OX1R antag-1, OX1R antag-2)
Cc1noc(C)c1C(=O)Nc1nc(-c2cccs2)cs1	none (no result: GPR7 antag)
Cc1ccc(O)c(C(=O)CC(=O)c2cccc(F)c2)c1	TAAR1 ag 54.4 | TAAR1 ag conf inactive | Ga16 ag counter 19.1 | TAAR1 desensitize inactive | Ga16 antag count 22.1
COc1ccc(Nc2cc(C)nc(N3CCOCC3)n2)cc1	TAAR1 ag 48.5 | TAAR1 ag conf 70.1 | Ga16 ag counter inactive | TAAR1 desensitize inactive | Ga16 antag count inactive
CC1CN(c2nnnn2-c2ccccc2)CC(C)O1 (stereo not drawn)	none
CS(=O)(=O)N1CCc2cc(-c3csc(NC(=O)C(c4ccccc4)c4ccccc4)n3)ccc21	none
COc1cc(S(=O)(=O)n2cnc3ccccc32)ccc1Br	none
c1ccc(SCCOCCN2CCc3ccccc3C2)cc1	TAAR1 ag 50 | TAAR1 ag conf 62 | Ga16 ag counter inactive | TAAR1 desensitize inactive | Ga16 antag count inactive
Cc1cc(OCC(O)CNC(C)c2ccccc2)ccc1C(C)C (stereo not drawn)	TAAR1 ag 63 | TAAR1 ag conf 71 | Ga16 ag counter 32 | TAAR1 desensitize 54 | Ga16 antag count 32
CC(=O)c1cccc(NC(=S)NCCc2ccc(Cl)cc2)c1	none
Nc1sc2c(c1C(=O)NCCc1ccccc1)CCC2	TAAR1 ag 54 | TAAR1 ag conf 81 | Ga16 ag counter inactive | TAAR1 desensitize 61 | Ga16 antag count inactive

Screening results (PubChem)
